≈ marks a conversion by molar mass, not a printed value.
How the values were obtained:
Type in all cases: functional
Escherichia coli [1] = test: Antimicrobial activity against Escherichia coli at 100 ug/ml by agar plate diffusion technique; details: read-out: IZ
Method in brief: (§1)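 Agar plate diffusion against E. coli, P. aeruginosa, S. aureus and B. subtilis, with compounds at 25, 50 and 100 µg/mL. Streptomycin as standard.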

Candida albicans [2] = test: Antimicrobial activity against Candida albicans at 100 ug/ml by paper disc method; details: read-out: IZ
Method in brief: (§2)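 Paper disc method against A. niger and C. albicans, with compounds at 25, 50 and 100 µg/mL. Amphotericin-B as standard.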

Candida albicans [3] = test: Antimicrobial activity against Candida albicans at 25 ug/ml by paper disc method; details: read-out: IZ; method in brief: as §2
Metaphire posthuma [4] = test: Anthelmintic activity against Pheretima posthuma assessed as time taken for complete parasite paralysis at 0.2% w/v
Method in brief: (§3)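 Earthworms (Pheretima posthuma) exposed to test solutions at 0.1, 0.2 and 0.5% w/v; time in minutes to complete paralysis (worms motionless) recorded. Albendazole as standard. Mean of three determinations ± S.D.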

Staphylococcus aureus [5] = test: Antimicrobial activity against Staphylococcus aureus at 25 ug/ml by agar plate diffusion technique; details: read-out: IZ; method in brief: as §1
Metaphire posthuma [6] = test: Anthelmintic activity against Pheretima posthuma assessed as time taken for parasite death at 0.2% w/v
Method in brief: (§4)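 Earthworms (Pheretima posthuma, spelled Perituma posthuma in text) exposed to test compounds at 0.1, 0.2 and 0.5% w/v. Albendazole served as standard, with an untreated control. Paralysis was recorded as the time until worms became motionless, then time to death was recorded, in minutes. Each value is the mean of three determinations with S.D.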

Metaphire posthuma [7] = test: Anthelmintic activity against Pheretima posthuma assessed as time taken for parasite death at 0.1% w/v; method in brief: as §4
Staphylococcus aureus [8] = test: Antimicrobial activity against Staphylococcus aureus at 100 ug/ml by agar plate diffusion technique; details: read-out: IZ; method in brief: as §1
Escherichia coli [9] = test: Antimicrobial activity against Escherichia coli at 25 ug/ml by agar plate diffusion technique; details: read-out: IZ; method in brief: as §1
Bacillus subtilis [10] = test: Antimicrobial activity against Bacillus subtilis at 25 ug/ml by agar plate diffusion technique; details: read-out: IZ; method in brief: as §1
Staphylococcus aureus [11] = test: Antimicrobial activity against Staphylococcus aureus at 50 ug/ml by agar plate diffusion technique; details: read-out: IZ; method in brief: as §1
[12] = Antioxidant activity assessed as hydrogen peroxide scavenging activity after 10 mins
Method in brief: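 H2O2 (20 mM) in PBS pH 7.4. 1 mL of sample or ascorbic acid in methanol (12.5–100 µg/mL) added to 2 mL H2O2 solution. A230 read after 10 min. % inhibition = [1 − (Vt/Vc)] × 100. Triplicate, averaged. IC50 derived from % inhibition across concentrations.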

Candida albicans [13] = test: Antimicrobial activity against Candida albicans at 50 ug/ml by paper disc method; details: read-out: IZ; method in brief: as §2
Metaphire posthuma [14] = test: Anthelmintic activity against Pheretima posthuma assessed as time taken for parasite death at 0.5% w/v; method in brief: as §4
Aspergillus niger [15] = test: Antimicrobial activity against Aspergillus niger at 25 ug/ml by paper disc method; details: read-out: IZ; method in brief: as §2
Pseudomonas aeruginosa [16] = test: Antimicrobial activity against Pseudomonas aeruginosa at 25 ug/ml by agar plate diffusion technique; details: read-out: IZ; method in brief: as §1
Aspergillus niger [17] = test: Antimicrobial activity against Aspergillus niger at 100 ug/ml by paper disc method; details: read-out: IZ; method in brief: as §2
Bacillus subtilis [18] = test: Antimicrobial activity against Bacillus subtilis at 50 ug/ml by agar plate diffusion technique; details: read-out: IZ; method in brief: as §1
Metaphire posthuma [19] = test: Anthelmintic activity against Pheretima posthuma assessed as time taken for complete parasite paralysis at 0.5% w/v; method in brief: as §3
Pseudomonas aeruginosa [20] = test: Antimicrobial activity against Pseudomonas aeruginosa at 100 ug/ml by agar plate diffusion technique; details: read-out: IZ; method in brief: as §1
Metaphire posthuma [21] = test: Anthelmintic activity against Pheretima posthuma assessed as time taken for complete parasite paralysis at 0.1% w/v; method in brief: as §3
Escherichia coli [22] = test: Antimicrobial activity against Escherichia coli at 50 ug/ml by agar plate diffusion technique; details: read-out: IZ; method in brief: as §1
[23] = Antioxidant activity assessed as inhibition of lipid peroxidation using egg lecithin liposomes incubated for 1 hr
Method in brief: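 Egg lecithin (3 mg/mL, phosphate buffer pH 7.4) sonicated 10 min to form liposomes. Sample or ascorbic acid (12.5–100 µg/mL) added. Peroxidation induced with FeCl3 and L-ascorbic acid, 1 h at 37 °C. Stopped with HCl/TCA/TBA/BHA, boiled 15 min, centrifuged, supernatant read at 532 nm. Triplicate. % inhibition vs control. IC50 derived.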

[24] = Antioxidant activity assessed as nitric oxide radical scavenging activity after 150 mins
Method in brief: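 10 mM sodium nitroprusside (4 mL), PBS pH 7.4 (1 mL) and sample or ascorbic acid in DMSO (1 mL, 12.5–100 µg/mL), incubated 150 min at 25 °C. Nitrite detected with sulphanilic acid (5 min) then naphthylethylenediamine (30 min, diffused light). Read at […]. Triplicate. % inhibition = [1 − (Vt/Vc)] × 100. IC50 derived from it.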

[25] = Antiinflammatory activity assessed as inhibition of albumin denaturation at 100 ug/ml by UV-visible spectrophotometry
Method in brief: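 Compounds dissolved in minimal DMF, diluted in PBS pH 7.4 (final DMF <2.5%). 1 mL test solution (100 µg/mL) plus 1 mL 1% albumin in PBS, 15 min at 27 ± 1 °C, then heated 10 min at 60 ± 1 °C. After cooling, turbidity read at 660 nm. % inhibition = [(Vt/Vc) − 1] × 100 against a no-drug control. Triplicate, averaged. Diclofenac standard.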

Aspergillus niger [26] = test: Antimicrobial activity against Aspergillus niger at 50 ug/ml by paper disc method; details: read-out: IZ; method in brief: as §2
[27] = Antioxidant activity assessed as potassium ferricyanide ion reducing power after 20 mins
Method in brief: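 Oyaizu method. Samples or ascorbic acid in DMF (12.5–100 µg/mL) mixed with 0.2 M phosphate buffer pH 6.6 and 1% potassium ferricyanide, 20 min at 50 °C. 10% TCA added, centrifuged. Supernatant mixed with water and 0.1% FeCl3, read at 700 nm. % = [(Vt/Vc) − 1] × 100. IC50 derived.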

Pseudomonas aeruginosa [28] = test: Antimicrobial activity against Pseudomonas aeruginosa at 50 ug/ml by agar plate diffusion technique; details: read-out: IZ; method in brief: as §1
Bacillus subtilis [29] = test: Antimicrobial activity against Bacillus subtilis at 100 ug/ml by agar plate diffusion technique; details: read-out: IZ; method in brief: as §1

Compound | zone of inhibition at 100 µg/mL (Escherichia coli [1]) [mm] | zone of inhibition at 100 µg/mL (Candida albicans [2]) [mm] | zone of inhibition at 25 µg/mL (Candida albicans [3]) [mm] | Time (Metaphire posthuma [4]) [min] | zone of inhibition at 25 µg/mL (Staphylococcus aureus [5]) [mm] | Time (Metaphire posthuma [6]) [min] | Time (Metaphire posthuma [7]) [min] | zone of inhibition at 100 µg/mL (Staphylococcus aureus [8]) [mm] | zone of inhibition at 25 µg/mL (Escherichia coli [9]) [mm] | zone of inhibition at 25 µg/mL (Bacillus subtilis [10]) [mm] | zone of inhibition at 50 µg/mL (Staphylococcus aureus [11]) [mm] | IC50 [12] [µg/mL] | zone of inhibition at 50 µg/mL (Candida albicans [13]) [mm] | Time (Metaphire posthuma [14]) [min] | zone of inhibition at 25 µg/mL (Aspergillus niger [15]) [mm] | zone of inhibition at 25 µg/mL (Pseudomonas aeruginosa [16]) [mm] | zone of inhibition at 100 µg/mL (Aspergillus niger [17]) [mm] | zone of inhibition at 50 µg/mL (Bacillus subtilis [18]) [mm] | Time (Metaphire posthuma [19]) [min] | zone of inhibition at 100 µg/mL (Pseudomonas aeruginosa [20]) [mm] | also measured
COc1cccc(-c2nc(NN)n(C)c(=O)c2C#N)c1OC | 8.12 | 17.9 | 10.1 | 55.57 | 8.72 | 70.25 | 71.45 | 15.8 | 7.38 | 9.9 | 11.2 | 36 (≈ 119 µM) | 11 | 67.22 | 8.38 | 6.15 | 16.7 | 12.2 | 51.42 | 9.15 | Time (Metaphire posthuma [21]): 55.23 min; zone of inhibition at 50 µg/mL (Escherichia coli [22]): 7.16 mm; IC50 [23]: 37 µg/mL (≈ 123 µM); IC50 [24]: 54 µg/mL (≈ 179 µM); inhibition [25]: 24.6%; zone of inhibition at 50 µg/mL (Aspergillus niger [26]): 10.3 mm; IC50 [27]: 44 µg/mL (≈ 146 µM); zone of inhibition at 50 µg/mL (Pseudomonas aeruginosa [28]): 8.12 mm; zone of inhibition at 100 µg/mL (Bacillus subtilis [29]): 16.7 mm
Cn1c(NN)nc(-c2ccccc2F)c(C#N)c1=O | 15.3 | 19.2 | 11.8 | 51.34 | 13.6 | 65.43 | 68.45 | 22.2 | 9.85 | 13.1 | 17.3 | 49 (≈ 189 µM) | 17 | 61.02 | 11.1 | 9 | 19.6 | 15.7 | 48.77 | 15.4 | Time (Metaphire posthuma [21]): 54.93 min; zone of inhibition at 50 µg/mL (Escherichia coli [22]): 13.5 mm; IC50 [23]: 43 µg/mL (≈ 166 µM); IC50 [24]: 60 µg/mL (≈ 231 µM); inhibition [25]: 42.1%; zone of inhibition at 50 µg/mL (Aspergillus niger [26]): 14 mm; IC50 [27]: 50 µg/mL (≈ 193 µM); zone of inhibition at 50 µg/mL (Pseudomonas aeruginosa [28]): 13.8 mm; zone of inhibition at 100 µg/mL (Bacillus subtilis [29]): 21.6 mm
CCOC(=O)c1cnn(-c2nc(-c3ccco3)c(C#N)c(=O)n2C)c1N | 18 | 18 | 10.9 | 42.22 | 10.9 | 55.23 | 58.76 | 17.7 | 13 | 12.9 | 14.1 | 104 (≈ 294 µM) | 12.3 | 54.82 | 10.1 | 9.19 | 20.4 | 14.1 | 45.98 | 19.9 | Time (Metaphire posthuma [21]): 47.26 min; zone of inhibition at 50 µg/mL (Escherichia coli [22]): 14.2 mm; IC50 [23]: 116 µg/mL (≈ 327 µM); IC50 [24]: 108 µg/mL (≈ 305 µM); inhibition [25]: 42.2%; zone of inhibition at 50 µg/mL (Aspergillus niger [26]): 13.1 mm; IC50 [27]: 91 µg/mL (≈ 257 µM); zone of inhibition at 50 µg/mL (Pseudomonas aeruginosa [28]): 12.1 mm; zone of inhibition at 100 µg/mL (Bacillus subtilis [29]): 18.3 mm
CCOC(=O)c1cnn(-c2nc(-c3ccccc3O)c(C#N)c(=O)n2C)c1N | 24.4 | 15.5 | 10.6 | 40.03 | 12.3 | 49.54 | 55.2 | 22.8 | 13.5 | 13.9 | 17.4 | 58 (≈ 152 µM) | 14.5 | 47.23 | 9.21 | 10.2 | 18.1 | 14.2 | 38.52 | 21.1 | Time (Metaphire posthuma [21]): 43.09 min; zone of inhibition at 50 µg/mL (Escherichia coli [22]): 17.3 mm; IC50 [23]: 57 µg/mL (≈ 150 µM); IC50 [24]: 64 µg/mL (≈ 168 µM); inhibition [25]: 54.4%; zone of inhibition at 50 µg/mL (Aspergillus niger [26]): 12.6 mm; IC50 [27]: 48 µg/mL (≈ 126 µM); zone of inhibition at 50 µg/mL (Pseudomonas aeruginosa [28]): 15 mm; zone of inhibition at 100 µg/mL (Bacillus subtilis [29]): 23.1 mm

From ChEMBL document CHEMBL1821590, “Novel dihydropyrimidines and its pyrazole derivatives: synthesis and pharmacological screening” (Eur J Med Chem, 2011)
